Structures are written as SMILES.

Here are results for 11 molecules from ChEMBL document CHEMBL4145460, “Discovery of novel high potent and cellular active ADC type PTP1B inhibitors with selectivity over TC-PTP via modification interacting with C site” (Eur J Med Chem, 2018).

Assay [1] addresses T1, Receptor-type tyrosine-protein phosphatase F (Homo sapiens, UniProt P10586). Description: Inhibition of human GST-tagged LAR D1 (1275 to 1613 residues) expressed in Escherichia coli BL21-CondenPlus (DE3) at 25 uM using pNNP as substrate relative to control.
Assay [2] has as its target T2, Tyrosine-protein phosphatase non-receptor type 6 (Homo sapiens, UniProt P29350). Description: Inhibition of human GST-tagged SHP1 (244 to 570 residues) expressed in Escherichia coli BL21-CondenPlus (DE3) using pNNP as substrate.
Assay [3] deals with T3, Tyrosine-protein phosphatase non-receptor type 1 (Homo sapiens, UniProt P18031).
T3 sequence (P18031 whole entry): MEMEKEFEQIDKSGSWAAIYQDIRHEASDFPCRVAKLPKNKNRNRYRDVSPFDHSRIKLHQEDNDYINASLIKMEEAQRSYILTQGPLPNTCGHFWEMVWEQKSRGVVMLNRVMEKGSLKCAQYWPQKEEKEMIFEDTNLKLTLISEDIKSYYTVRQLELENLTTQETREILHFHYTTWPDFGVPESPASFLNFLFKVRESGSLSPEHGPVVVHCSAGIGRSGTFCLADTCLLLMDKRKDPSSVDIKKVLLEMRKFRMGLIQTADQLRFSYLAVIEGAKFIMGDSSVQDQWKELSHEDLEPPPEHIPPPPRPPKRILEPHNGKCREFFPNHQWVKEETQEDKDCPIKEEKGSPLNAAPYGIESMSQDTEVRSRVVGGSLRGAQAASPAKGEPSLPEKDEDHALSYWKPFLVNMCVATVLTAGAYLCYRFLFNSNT
Put plainly: Inhibition of recombinant human PTP1B using pNNP as substrate after 30 mins.

Assay [4] has as its target T4, Tyrosine-protein phosphatase non-receptor type 11 (Homo sapiens, UniProt Q06124).
T4 sequence (Q06124 whole entry): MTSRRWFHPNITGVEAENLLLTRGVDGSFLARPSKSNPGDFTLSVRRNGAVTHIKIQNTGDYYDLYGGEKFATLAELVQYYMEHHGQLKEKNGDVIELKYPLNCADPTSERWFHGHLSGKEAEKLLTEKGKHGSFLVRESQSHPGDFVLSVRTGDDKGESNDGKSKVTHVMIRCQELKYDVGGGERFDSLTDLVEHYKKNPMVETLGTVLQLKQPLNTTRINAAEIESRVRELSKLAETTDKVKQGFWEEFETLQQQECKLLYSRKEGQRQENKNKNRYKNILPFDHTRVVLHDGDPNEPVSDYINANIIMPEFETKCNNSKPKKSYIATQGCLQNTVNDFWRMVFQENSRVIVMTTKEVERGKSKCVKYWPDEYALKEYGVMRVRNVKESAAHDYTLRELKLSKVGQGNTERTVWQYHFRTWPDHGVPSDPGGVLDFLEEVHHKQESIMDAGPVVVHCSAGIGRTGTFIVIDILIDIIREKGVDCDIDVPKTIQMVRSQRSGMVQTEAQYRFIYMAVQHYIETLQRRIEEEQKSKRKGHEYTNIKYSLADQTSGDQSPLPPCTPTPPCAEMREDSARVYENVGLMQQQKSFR
Put plainly: Inhibition of human GST-tagged SHP2 ([…] residues) expressed in Escherichia coli BL21-CondenPlus (DE3) using pNNP as substrate.

The species named for assay [5] is Homo sapiens. Put plainly: Selective ratio of IC50 for human TCPTP to IC50 for recombinant human PTP1B. A digest of the protocol: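 Ratio of TCPTP IC50 to PTP1B IC50. Both measured with the same pNPP assay: 2 mM pNPP, pH 6.5 with DTT and EDTA, 30 min at 37 °C, NaOH stop, A405, logit-derived IC50.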
Assay [6] concerns the target T5, Tyrosine-protein phosphatase non-receptor type 2 (Homo sapiens, UniProt P17706).
T5 sequence (P17706 whole entry): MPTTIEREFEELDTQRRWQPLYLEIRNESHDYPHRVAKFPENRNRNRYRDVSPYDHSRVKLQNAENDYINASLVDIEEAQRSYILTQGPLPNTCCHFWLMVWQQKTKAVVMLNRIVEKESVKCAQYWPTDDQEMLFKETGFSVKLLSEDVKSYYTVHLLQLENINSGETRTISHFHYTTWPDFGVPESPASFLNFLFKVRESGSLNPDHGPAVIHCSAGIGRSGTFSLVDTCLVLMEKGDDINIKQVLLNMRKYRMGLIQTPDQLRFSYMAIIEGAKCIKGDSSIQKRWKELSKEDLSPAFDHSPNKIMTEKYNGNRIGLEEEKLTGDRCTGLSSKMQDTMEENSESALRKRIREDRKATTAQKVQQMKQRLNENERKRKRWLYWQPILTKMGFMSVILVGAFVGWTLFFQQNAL
Description: Inhibition of human TCPTP using pNNP as substrate after 30 mins.

In assay [7] the test system is L6. Put plainly: Antidiabetic activity in rat L6 cells assessed as increase in insulin-stimulated 2-NBDG uptake at 2.5 uM after 30 mins by fluorescent assay relative to control. The class given is functional. A digest of the protocol:
(§1)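 Differentiated L6 myotubes rinsed with warm PBS, serum-starved (serum-free DMEM 3 h, 37 °C; figure legend says 2 h), then exposed to compound at […] for 4 h. Insulin 10 nM for 10 min at 37 °C in Krebs-Ringer phosphate buffer pH 7.4, then 2-NBDG added. Uptake read after 30 min by fluorescence at ex 485/em 535 nm. Background from cells with drug but no 2-NBDG. n = 3, mean ± SEM.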

Assay [8] has as its system L6. Description: Antidiabetic activity in rat L6 cells assessed as increase in insulin-stimulated 2-NBDG uptake at 0.5 uM after 30 mins by fluorescent assay relative to control. Type of assay: functional. The method in brief:
as §1

Assay [9] addresses T1, Receptor-type tyrosine-protein phosphatase F. Put plainly: Inhibition of human GST-tagged LAR D1 (1275 to 1613 residues) expressed in Escherichia coli BL21-CondenPlus (DE3) using pNNP as substrate.
The subject of assay [10] is L6. Put plainly: Antidiabetic activity in rat L6 cells assessed as increase in insulin-stimulated 2-NBDG uptake at 10 uM after 30 mins by fluorescent assay relative to control. Type of assay: functional. The method in brief:
as §1

The target of assay [11] is T6, Tyrosine-protein phosphatase non-receptor type 11 (Homo sapiens) (UniProt Q06124).
T6 sequence (whole entry): T4 sequence (Q06124 whole entry)
Put plainly: Inhibition of human GST-tagged SHP2 ([…] residues) expressed in Escherichia coli BL21-CondenPlus (DE3) at 25 uM using pNNP as substrate relative to control.

Assay [12] deals with T2, Tyrosine-protein phosphatase non-receptor type 6. Description: Inhibition of human GST-tagged SHP1 (244 to 570 residues) expressed in Escherichia coli BL21-CondenPlus (DE3) at 25 uM using pNNP as substrate relative to control.
The target of assay [13] is T7, Tyrosine-protein phosphatase non-receptor type 1 (Homo sapiens) (UniProt P18031).
T7 sequence (whole entry): T3 sequence (P18031 whole entry)
Put plainly: Inhibition of recombinant human PTP1B at 25 uM using pNNP as substrate after 30 mins relative to control. A digest of the protocol:
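Recombinant PTP1B, 30 nM, with 2 mM pNPP, 1 mM dithiothreitol and 1 mM EDTA at pH 6.5. Compounds delivered from DMSO. Incubated 30 min at 37 °C, stopped with 2.5 M NaOH, pNP read at 405 nm.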

T1 sequence (P10586 whole entry, the tested form may be a part): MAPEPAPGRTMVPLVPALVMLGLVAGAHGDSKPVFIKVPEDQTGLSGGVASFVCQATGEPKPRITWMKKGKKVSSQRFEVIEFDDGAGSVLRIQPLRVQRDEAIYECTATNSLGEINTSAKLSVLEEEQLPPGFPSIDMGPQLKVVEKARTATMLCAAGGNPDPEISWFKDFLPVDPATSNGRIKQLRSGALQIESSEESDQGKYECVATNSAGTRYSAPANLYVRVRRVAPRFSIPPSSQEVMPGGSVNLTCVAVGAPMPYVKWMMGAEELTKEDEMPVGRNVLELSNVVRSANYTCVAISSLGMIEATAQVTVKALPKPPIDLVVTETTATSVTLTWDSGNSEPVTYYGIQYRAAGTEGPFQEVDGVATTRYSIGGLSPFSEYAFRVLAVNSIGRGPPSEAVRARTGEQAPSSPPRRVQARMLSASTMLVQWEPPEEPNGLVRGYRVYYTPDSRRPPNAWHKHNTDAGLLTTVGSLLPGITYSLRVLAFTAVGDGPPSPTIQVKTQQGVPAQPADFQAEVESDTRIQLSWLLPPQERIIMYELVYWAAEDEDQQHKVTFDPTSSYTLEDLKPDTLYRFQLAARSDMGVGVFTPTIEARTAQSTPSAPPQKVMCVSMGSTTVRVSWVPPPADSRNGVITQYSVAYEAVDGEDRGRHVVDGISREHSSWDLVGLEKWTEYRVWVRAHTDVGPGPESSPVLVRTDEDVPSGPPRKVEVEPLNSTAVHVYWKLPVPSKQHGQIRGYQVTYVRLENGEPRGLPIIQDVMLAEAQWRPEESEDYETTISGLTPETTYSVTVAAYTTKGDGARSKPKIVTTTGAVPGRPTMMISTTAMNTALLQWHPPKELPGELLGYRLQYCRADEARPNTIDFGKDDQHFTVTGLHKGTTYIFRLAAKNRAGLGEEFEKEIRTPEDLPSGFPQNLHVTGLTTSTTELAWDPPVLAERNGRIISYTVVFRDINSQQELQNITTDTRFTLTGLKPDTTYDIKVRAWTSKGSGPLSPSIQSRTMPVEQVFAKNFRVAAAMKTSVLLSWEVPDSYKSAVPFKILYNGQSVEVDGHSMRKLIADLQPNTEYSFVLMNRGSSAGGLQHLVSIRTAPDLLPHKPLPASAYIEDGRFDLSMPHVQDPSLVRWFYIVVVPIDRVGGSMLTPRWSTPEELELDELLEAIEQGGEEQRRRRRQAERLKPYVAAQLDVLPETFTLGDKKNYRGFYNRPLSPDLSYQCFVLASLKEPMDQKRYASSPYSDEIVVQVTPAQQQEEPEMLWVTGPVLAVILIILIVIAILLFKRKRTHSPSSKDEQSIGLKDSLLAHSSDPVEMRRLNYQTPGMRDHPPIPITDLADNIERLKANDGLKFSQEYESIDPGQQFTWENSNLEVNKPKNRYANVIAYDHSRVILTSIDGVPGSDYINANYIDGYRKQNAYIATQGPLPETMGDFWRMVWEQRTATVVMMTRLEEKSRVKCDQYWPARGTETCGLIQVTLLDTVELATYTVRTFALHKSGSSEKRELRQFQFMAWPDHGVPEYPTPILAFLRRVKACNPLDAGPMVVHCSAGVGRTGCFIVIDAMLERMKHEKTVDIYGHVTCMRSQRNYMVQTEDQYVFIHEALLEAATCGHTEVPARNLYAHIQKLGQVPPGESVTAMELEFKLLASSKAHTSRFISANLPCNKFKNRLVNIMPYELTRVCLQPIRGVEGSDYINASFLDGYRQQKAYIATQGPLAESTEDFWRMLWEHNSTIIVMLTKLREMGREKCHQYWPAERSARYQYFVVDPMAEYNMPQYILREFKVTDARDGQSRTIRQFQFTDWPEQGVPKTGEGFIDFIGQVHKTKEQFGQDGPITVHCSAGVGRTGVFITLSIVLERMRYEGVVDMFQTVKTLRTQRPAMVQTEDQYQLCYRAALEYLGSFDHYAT
T2 sequence (P29350 whole entry, the tested form may be a part): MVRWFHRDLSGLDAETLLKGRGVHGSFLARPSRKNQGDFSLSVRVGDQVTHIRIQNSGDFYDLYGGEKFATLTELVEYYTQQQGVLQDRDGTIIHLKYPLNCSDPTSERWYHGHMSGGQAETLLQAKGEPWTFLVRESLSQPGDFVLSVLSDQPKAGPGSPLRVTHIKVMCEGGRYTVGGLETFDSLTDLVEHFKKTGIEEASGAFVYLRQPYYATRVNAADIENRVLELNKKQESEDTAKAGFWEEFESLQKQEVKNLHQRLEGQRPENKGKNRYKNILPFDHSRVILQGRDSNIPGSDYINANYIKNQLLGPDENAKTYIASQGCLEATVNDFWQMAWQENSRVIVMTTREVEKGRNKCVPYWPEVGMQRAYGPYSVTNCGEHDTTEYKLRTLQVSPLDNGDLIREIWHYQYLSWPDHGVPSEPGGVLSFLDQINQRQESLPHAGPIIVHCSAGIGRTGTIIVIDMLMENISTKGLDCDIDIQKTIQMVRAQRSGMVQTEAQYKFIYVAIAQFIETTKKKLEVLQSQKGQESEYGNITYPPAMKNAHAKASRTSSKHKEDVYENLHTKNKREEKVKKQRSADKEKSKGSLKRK

On to `CCCOc1ccc(NC(=O)NCc2cc(OCC)c(NS(C)(=O)=O)cc2OCC)cc1C(=O)OC`, for which the inhibition in assay [1] is < 50%. Further, the IC50 in [2] stood at 3.45 µM; in [3], 0.0682 µM; in assay [4] it was 7.76 µM; in assay [6], 1.18 µM. The Ratio IC50 in assay [5] is 17.3.

As for `CCOc1cc(NS(C)(=O)=O)c(OCC)cc1CNC(=O)Nc1ccc(OCC)c(C(=O)OC)c1`, the Activity in assay [7] worked out at 22.4%; in [8], 16.2%; in assay [10], 22.9%. Moreover, the IC50 is 1.09 µM in [2]; 0.0186 µM in assay [3]; 5.36 µM in assay [9]; 0.91 µM in assay [4]; 0.67 µM in assay [6]. The Ratio IC50 in assay [5] came out at 36.

As for `CCOc1cc(NS(C)(=O)=O)c(OCC)cc1CNC(=O)Nc1ccc(OCC)c(C(=O)NC)c1`, the inhibition in [1], in [11] and in assay [12] was < 50% throughout. Besides, the IC50 worked out at 0.166 µM in assay [3] and 7.62 µM in [6]. The Ratio IC50 in [5] came to 45.9.

For `CCCCOc1ccc(NC(=O)NCc2cc(OCC)c(NS(C)(=O)=O)cc2OCC)cc1C(=O)OC`, the IC50 in assay [3] was 0.711 µM.

Turning to `CCCNC(=O)c1cc(NC(=O)NCc2cc(OCC)c(NS(C)(=O)=O)cc2OCC)ccc1OCC`, the inhibition in assay [1] and in assay [11] was < 50% each time. Moreover, the results for the IC50 in assay [2], in assay [3] and in assay [6] were 8.63 µM, 0.184 µM and 2.02 µM, respectively. The Ratio IC50 in [5] stood at 10.9.

With `CCOc1cc(NS(C)(=O)=O)c(OCC)cc1CNC(=O)Nc1ccc(OCC)c(C(=O)Nc2ccc(C)cc2)c1`, the IC50 amounted to 2.94 µM in assay [2], 0.209 µM in assay [3], 6.95 µM in [9] and 0.87 µM in [6]. Also, the inhibition in assay [11] was < 50%. Also, the Ratio IC50 in assay [5] was found to be 4.1.

Take `CCOc1cc(NS(C)(=O)=O)c(OCC)cc1CNC(=O)Nc1ccc(OCC)c(C(=O)Nc2cccc(OC)c2)c1`: the IC50 in assay [3] worked out at 0.981 µM.

With `CCOc1cc(NS(C)(=O)=O)c(OCC)cc1CNC(=O)Nc1ccc(OCC)c(C(=O)Nc2ccc(OC)cc2)c1`, the inhibition in assay [13] is < 50%.

Turning to `CCOc1cc(NS(C)(=O)=O)c(OCC)cc1CNC(=O)Nc1ccc(OCC)c(C(=O)Nc2ccc(OC)c(OC)c2)c1`, the Activity is 18.7% in assay [7], 6.6% in assay [8] and 25.8% in assay [10]. Besides, the IC50 in assay [2] was found to be 0.85 µM; in assay [3], 0.0662 µM; in [9], 7.34 µM; in assay [4], 1.59 µM; in assay [6] it was 0.39 µM. For the same molecule, in assay [5], the Ratio IC50 came out at 5.9.

In the case of `CCNC(=O)c1cc(NC(=O)NCc2cc(OCC)c(NS(C)(=O)=O)cc2OCC)ccc1OCC`, the IC50 in [3] was 0.169 µM.

For `CCOc1cc(NS(C)(=O)=O)c(OCC)cc1CNC(=O)Nc1ccc(OCC)c(C(=O)Nc2ccccc2)c1`, in [13], the inhibition was < 50%.
